Source: ChEMBL document CHEMBL4811225 (J Med Chem, 2021)
Where a SMILES comes first, the peptide text is derived from it. Bridges are numbered along the chain shown (N, C = ends).

Legend:
[1] = target: T1, Nicotinic acetylcholine receptor alpha6/alpha3/beta4 (Homo sapiens, UniProt P30926+P32297+Q15825); format: cell-based, Oocyte
[2] = target: Nicotinic acetylcholine receptor alpha6/alpha3/beta4 (Rattus norvegicus, UniProt P04757+P12392+P43143); format: cell-based, Oocyte
[3] = target: T2, Neuronal acetylcholine receptor; alpha2/beta2 (Homo sapiens, UniProt P17787+Q15822); experiment: Inhibition of human alpha2beta2 nAChR expressed in Xenopus laevis oocytes assessed as inhibition of acetylcholine-induced current response by two-electrode voltage-clamp method; format: cell-based, Oocyte
Summary of the method: (§1)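 Two-electrode voltage clamp of stage IV–V oocytes 1–5 days after equal-ratio cRNA injection; ACh 100 μM (β2-containing subtypes, α9α10), 1 s every 60 s in frog saline. Peptide perfused up to 1 μM, responses normalized to mean of three control responses; above 1 μM, 5 min static bath. IC50 with 95% CI; n = oocytes.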

[4] = target: Neuronal acetylcholine receptor; alpha3/beta2 (Rattus norvegicus, UniProt P04757+P12390); format: cell-based, Oocyte
[5] = target: Neuronal acetylcholine receptor; alpha3/beta4 (Homo sapiens, UniProt P30926+P32297); experiment: Inhibition of human alpha3beta4 nAChR expressed in Xenopus laevis oocytes assessed as inhibition of acetylcholine-induced current response by two-electrode voltage-clamp method; format: cell-based, Oocyte
Summary of the method: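 TEVC on stage IV–V oocytes 1–5 days after equal-ratio cRNA injection (α2β4, α3β4, α4β4, α7). ACh 300 μM, 1 s pulses at 60 s intervals under frog saline perfusion. Peptide perfused to 1 μM, normalized to average of three control responses; higher concentrations by 5 min static bath. IC50 with 95% CI, n oocytes.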

[6] = target: Neuronal acetylcholine receptor; alpha4/beta2 (Rattus norvegicus, UniProt P09483+P12390); format: cell-based, Oocyte
[7] = target: Neuronal acetylcholine receptor; alpha3/alpha6/beta2/beta3 (Homo sapiens, UniProt P17787+P32297+Q05901+Q15825); experiment: Inhibition of human alpha6/alpha3beta2beta3 nAChR expressed in Xenopus laevis oocytes assessed as inhibition of acetylcholine-induced current response by two-electrode voltage-clamp method; format: cell-based, Oocyte
Summary of the method: as §1

[8] = target: Neuronal acetylcholine receptor subunit alpha-7 (Rattus norvegicus, UniProt Q05941); format: cell-based, Oocyte
Homo sapiens [9] = organism: Homo sapiens; experiment: Selectivity ratio of IC50 for human alpha2beta2 nAChR to IC50 for human alpha6/alpha3beta4 nAChR
Summary of the method: (§2)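 Ratio of each subtype's IC50, from TEVC inhibition of ACh-evoked currents in X. laevis oocytes, to the IC50 at the same species' α6/α3β4 nAChR; IC50 values with 95% CI, n = number of oocytes.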

Homo sapiens [10] = organism: Homo sapiens; experiment: Selectivity ratio of IC50 for human alpha2beta4 nAChR to IC50 for human alpha6/alpha3beta4 nAChR
Summary of the method: as §2

Rattus norvegicus [11] = organism: Rattus norvegicus; experiment: Selectivity ratio of IC50 for rat alpha2beta4 nAChR to IC50 for rat alpha6/alpha3beta4 nAChR
Summary of the method: as §2

Homo sapiens [12] = organism: Homo sapiens; experiment: Selectivity ratio of IC50 for human alpha3beta2 nAChR to IC50 for human alpha6/alpha3beta4 nAChR
Summary of the method: as §2

Rattus norvegicus [13] = organism: Rattus norvegicus; experiment: Selectivity ratio of IC50 for rat alpha3beta2 nAChR to IC50 for rat alpha6/alpha3beta4 nAChR
Summary of the method: as §2

Rattus norvegicus [14] = organism: Rattus norvegicus; experiment: Selectivity ratio of IC50 for rat alpha4beta4 nAChR to IC50 for rat alpha6/alpha3beta4 nAChR
Summary of the method: as §2

Rattus norvegicus [15] = organism: Rattus norvegicus; experiment: Selectivity ratio of IC50 for rat alpha7 nAChR to IC50 for rat alpha6/alpha3beta4 nAChR
Summary of the method: as §2

Homo sapiens [16] = organism: Homo sapiens; experiment: Selectivity ratio of IC50 for human alpha9alpha10 nAChR to IC50 for human alpha6/alpha3beta4 nAChR
Summary of the method: as §2

[17] = target: Nicotinic acetylcholine receptor alpha-1/beta-1/delta/epsilon (Homo sapiens) (UniProt P02708+P11230+Q07001+Q04844); experiment: Inhibition of human alpha1beta1deltaepsilon nAChR expressed in Xenopus laevis oocytes assessed as inhibition of acetylcholine-induced current response at 10 uM by two-electrode voltage-clamp method relative to control; format: cell-based; settings: Oocyte
Summary of the method: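 Human α1, β1, δ and ε cDNAs injected in equal ratios into the nucleus of stage IV–V X. laevis oocytes; TEVC 1–5 days later. ACh 100 μM, 1 s pulses at 60 s intervals. Peptide 10 μM applied as 5 min static bath; response normalized to ACh response after 5 min bath of control saline; mean ± SD, n = 4.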

[18] = target: T2, Neuronal acetylcholine receptor; alpha2/beta2; experiment: Inhibition of human alpha2beta2 nAChR expressed in Xenopus laevis oocytes assessed as inhibition of acetylcholine-induced current response at 10 uM by two-electrode voltage-clamp method relative to control; format: cell-based; settings: Oocyte
Summary of the method: (§3)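 Oocytes (stage IV–V) injected with equal-ratio cRNAs of cloned subunits; TEVC 1–5 days post-injection. ACh 100 μM for β2-containing and α9α10 subtypes, 1 s pulses every 60 s. Peptide 10 μM in 5 min static bath; response normalized to ACh response after 5 min control-saline bath; mean ± SD, n = 4.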

[19] = target: Neuronal acetylcholine receptor; alpha3/beta2 (Homo sapiens, UniProt P17787+P32297); experiment: Inhibition of human alpha3beta2 nAChR expressed in Xenopus laevis oocytes assessed as inhibition of acetylcholine-induced current response at 10 uM by two-electrode voltage-clamp method relative to control; format: cell-based; settings: Oocyte
Summary of the method: as §3

[20] = target: Neuronal acetylcholine receptor; alpha2/beta2 (Rattus norvegicus) (UniProt P12389+P12390); experiment: Inhibition of rat alpha2beta2 nAChR expressed in Xenopus laevis oocytes assessed as inhibition of acetylcholine-induced current response at 10 uM by two-electrode voltage-clamp method relative to control; format: cell-based; settings: Oocyte
Summary of the method: as §3

[21] = target: Neuronal acetylcholine receptor; alpha2/beta4 (Rattus norvegicus) (UniProt P12389+P12392); experiment: Inhibition of rat alpha2beta4 nAChR expressed in Xenopus laevis oocytes assessed as inhibition of acetylcholine-induced current response at 10 uM by two-electrode voltage-clamp method relative to control; format: cell-based; settings: Oocyte
Summary of the method: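 Stage IV–V X. laevis oocytes expressing equal-ratio cRNAs of α2β4, α3β4, α4β4 or α7 subunits; TEVC 1–5 days after injection. ACh 300 μM, 1 s at 60 s intervals. 10 μM peptide as 5 min static bath, normalized to ACh response after 5 min bath of control saline; mean ± SD, n = 4.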

[22] = target: Neuronal acetylcholine receptor; alpha3/beta2 (Rattus norvegicus) (UniProt P04757+P12390); experiment: Inhibition of rat alpha3beta2 nAChR expressed in Xenopus laevis oocytes assessed as inhibition of acetylcholine-induced current response at 10 uM by two-electrode voltage-clamp method relative to control; format: cell-based; settings: Oocyte
Summary of the method: as §3

[23] = target: Nicotinic acetylcholine receptor alpha9/alpha10 (Rattus norvegicus) (UniProt P43144+Q9JLB5); experiment: Inhibition of rat alpha9alpha10 nAChR expressed in Xenopus laevis oocytes assessed as inhibition of acetylcholine-induced current response at 10 uM by two-electrode voltage-clamp method relative to control; format: cell-based; settings: Oocyte
Summary of the method: as §3

[24] = target: T1, Nicotinic acetylcholine receptor alpha6/alpha3/beta4; settings: Oocyte

Sequence of Neuronal acetylcholine receptor subunit alpha-7 (Q05941 whole entry): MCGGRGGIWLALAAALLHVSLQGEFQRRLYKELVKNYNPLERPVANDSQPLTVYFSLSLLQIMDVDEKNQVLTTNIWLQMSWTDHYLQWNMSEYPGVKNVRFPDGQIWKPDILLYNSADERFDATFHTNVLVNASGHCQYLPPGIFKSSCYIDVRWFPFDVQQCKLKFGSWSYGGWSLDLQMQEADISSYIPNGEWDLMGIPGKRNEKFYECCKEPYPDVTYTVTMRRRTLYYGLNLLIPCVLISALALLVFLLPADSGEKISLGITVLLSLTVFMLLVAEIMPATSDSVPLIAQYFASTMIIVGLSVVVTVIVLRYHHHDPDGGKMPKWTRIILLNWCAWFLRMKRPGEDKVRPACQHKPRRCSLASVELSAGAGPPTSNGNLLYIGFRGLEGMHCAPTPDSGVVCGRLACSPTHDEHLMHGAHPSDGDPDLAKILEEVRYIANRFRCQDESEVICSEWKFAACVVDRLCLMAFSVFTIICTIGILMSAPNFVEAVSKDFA
Sequence of Neuronal acetylcholine receptor; alpha3/beta2 (Rattus norvegicus, UniProt P04757+P12390) (P04757 whole entry): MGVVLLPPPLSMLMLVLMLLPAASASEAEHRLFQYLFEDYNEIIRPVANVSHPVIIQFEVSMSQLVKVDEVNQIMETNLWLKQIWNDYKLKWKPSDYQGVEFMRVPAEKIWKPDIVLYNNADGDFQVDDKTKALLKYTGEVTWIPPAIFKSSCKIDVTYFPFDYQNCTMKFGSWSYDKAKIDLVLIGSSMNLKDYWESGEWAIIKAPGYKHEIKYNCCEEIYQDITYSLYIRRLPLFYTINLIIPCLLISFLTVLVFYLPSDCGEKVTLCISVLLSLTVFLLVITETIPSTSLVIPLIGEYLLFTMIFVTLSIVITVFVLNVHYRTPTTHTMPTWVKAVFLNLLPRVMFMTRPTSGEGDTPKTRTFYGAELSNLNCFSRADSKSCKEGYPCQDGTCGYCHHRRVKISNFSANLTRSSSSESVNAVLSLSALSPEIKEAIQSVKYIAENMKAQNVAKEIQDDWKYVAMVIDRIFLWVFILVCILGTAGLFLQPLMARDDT
Sequence of Neuronal acetylcholine receptor; alpha3/beta2 (Rattus norvegicus, UniProt P04757+P12390) (P12390 whole entry): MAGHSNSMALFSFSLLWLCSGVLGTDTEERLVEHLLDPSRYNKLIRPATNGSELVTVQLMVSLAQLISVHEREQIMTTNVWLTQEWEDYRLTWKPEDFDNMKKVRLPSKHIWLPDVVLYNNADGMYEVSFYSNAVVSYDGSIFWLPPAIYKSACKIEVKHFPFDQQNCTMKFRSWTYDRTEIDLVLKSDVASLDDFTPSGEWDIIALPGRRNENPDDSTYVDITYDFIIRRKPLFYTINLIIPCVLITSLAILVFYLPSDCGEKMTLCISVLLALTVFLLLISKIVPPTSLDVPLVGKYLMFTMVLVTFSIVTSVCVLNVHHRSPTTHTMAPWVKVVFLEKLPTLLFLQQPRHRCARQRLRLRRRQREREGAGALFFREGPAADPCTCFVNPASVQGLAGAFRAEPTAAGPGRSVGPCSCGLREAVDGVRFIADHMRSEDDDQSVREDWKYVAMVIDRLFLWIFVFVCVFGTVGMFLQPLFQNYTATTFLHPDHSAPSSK
Sequence of Nicotinic acetylcholine receptor alpha6/alpha3/beta4 (Rattus norvegicus, UniProt P04757+P12392+P43143) (P04757 whole entry): as the sequence (P04757 whole entry) above
Sequence of Nicotinic acetylcholine receptor alpha6/alpha3/beta4 (Rattus norvegicus, UniProt P04757+P12392+P43143) (P12392 whole entry): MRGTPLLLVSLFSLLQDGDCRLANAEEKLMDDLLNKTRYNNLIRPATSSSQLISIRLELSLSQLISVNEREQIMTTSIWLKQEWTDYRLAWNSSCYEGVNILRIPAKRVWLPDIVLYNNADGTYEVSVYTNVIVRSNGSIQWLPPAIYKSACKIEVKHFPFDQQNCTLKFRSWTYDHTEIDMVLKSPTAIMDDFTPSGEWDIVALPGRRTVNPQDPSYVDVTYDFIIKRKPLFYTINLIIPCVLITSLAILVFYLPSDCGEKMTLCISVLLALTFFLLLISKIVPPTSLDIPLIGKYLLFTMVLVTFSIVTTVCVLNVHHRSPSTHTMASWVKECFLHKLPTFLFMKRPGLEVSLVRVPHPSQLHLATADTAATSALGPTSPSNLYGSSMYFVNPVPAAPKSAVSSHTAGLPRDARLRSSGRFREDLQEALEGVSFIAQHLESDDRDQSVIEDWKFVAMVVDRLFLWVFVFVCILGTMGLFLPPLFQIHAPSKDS
Sequence of Nicotinic acetylcholine receptor alpha6/alpha3/beta4 (Rattus norvegicus, UniProt P04757+P12392+P43143) (P43143 whole entry): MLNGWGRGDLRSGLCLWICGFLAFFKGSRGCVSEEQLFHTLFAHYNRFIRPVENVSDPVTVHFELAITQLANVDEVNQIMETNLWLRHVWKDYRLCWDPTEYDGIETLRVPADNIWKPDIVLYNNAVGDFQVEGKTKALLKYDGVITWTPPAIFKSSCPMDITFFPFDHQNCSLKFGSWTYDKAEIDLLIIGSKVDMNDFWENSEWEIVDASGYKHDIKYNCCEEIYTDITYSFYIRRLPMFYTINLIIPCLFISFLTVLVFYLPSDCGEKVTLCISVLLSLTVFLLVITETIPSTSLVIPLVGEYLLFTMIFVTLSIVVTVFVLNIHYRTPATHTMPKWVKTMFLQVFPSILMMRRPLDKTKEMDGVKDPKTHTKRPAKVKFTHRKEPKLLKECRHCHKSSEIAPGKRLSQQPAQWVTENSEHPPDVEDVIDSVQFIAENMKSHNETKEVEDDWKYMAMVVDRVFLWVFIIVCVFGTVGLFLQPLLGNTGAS
T1 sequence (P30926 whole entry): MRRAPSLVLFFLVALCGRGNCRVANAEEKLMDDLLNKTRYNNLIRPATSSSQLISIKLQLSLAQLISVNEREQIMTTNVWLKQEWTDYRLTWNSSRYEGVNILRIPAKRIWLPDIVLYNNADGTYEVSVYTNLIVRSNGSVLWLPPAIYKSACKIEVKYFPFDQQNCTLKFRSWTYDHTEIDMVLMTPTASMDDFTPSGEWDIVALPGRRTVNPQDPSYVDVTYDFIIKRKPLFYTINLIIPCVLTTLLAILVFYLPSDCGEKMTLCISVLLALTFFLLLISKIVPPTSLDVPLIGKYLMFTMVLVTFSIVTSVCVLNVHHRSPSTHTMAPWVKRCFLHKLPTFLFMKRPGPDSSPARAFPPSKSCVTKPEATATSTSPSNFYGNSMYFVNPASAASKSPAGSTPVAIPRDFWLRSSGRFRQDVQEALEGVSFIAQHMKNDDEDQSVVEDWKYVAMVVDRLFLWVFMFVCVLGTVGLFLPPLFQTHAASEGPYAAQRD
T1 sequence (P32297 whole entry): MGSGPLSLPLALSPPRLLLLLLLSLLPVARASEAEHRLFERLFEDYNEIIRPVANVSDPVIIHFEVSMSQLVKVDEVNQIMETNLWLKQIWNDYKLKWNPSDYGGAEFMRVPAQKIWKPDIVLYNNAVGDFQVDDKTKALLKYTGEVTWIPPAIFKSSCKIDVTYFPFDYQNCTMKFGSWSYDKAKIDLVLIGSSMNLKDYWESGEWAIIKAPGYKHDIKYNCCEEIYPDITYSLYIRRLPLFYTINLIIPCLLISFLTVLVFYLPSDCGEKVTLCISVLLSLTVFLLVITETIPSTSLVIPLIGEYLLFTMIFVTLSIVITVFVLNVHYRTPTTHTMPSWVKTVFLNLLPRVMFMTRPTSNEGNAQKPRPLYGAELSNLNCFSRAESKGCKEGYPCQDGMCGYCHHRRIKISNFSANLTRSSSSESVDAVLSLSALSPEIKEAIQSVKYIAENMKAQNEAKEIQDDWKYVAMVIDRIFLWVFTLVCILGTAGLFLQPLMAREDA
T1 sequence (Q15825 whole entry): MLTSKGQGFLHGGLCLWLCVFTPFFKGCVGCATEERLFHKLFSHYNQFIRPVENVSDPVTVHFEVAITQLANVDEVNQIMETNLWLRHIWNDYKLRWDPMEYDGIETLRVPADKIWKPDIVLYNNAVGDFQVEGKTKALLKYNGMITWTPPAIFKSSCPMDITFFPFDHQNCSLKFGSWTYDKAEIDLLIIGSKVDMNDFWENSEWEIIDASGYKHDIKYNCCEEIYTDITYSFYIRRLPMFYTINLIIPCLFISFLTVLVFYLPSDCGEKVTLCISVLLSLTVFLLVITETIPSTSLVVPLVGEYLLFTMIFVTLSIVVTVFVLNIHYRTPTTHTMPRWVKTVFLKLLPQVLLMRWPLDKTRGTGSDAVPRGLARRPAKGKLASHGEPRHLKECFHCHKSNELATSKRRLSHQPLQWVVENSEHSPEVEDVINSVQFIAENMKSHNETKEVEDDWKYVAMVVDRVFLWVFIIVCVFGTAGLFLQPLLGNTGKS

## CC[C@H](C)[C@@H]1NC(=O)[C@H](CCC(=O)O)NC(=O)[C@@H]2CCCN2C(=O)[C@H](Cc2cnc[nH]2)NC(=O)[C@H](CC(N)=O)NC(=O)[C@H](C(C)C)NC(=O)[C@H](CC(N)=O)NC(=O)[C@@H]2CSSC[C@H](NC(=O)CN)C(=O)N[C@@H](CSSC[C@@H](C(N)=O)NC1=O)C(=O)N[C@@H](CO)C(=O)N[C@@H](Cc1cnc[nH]1)C(=O)N1CCC[C@H]1C(=O)N[C@@H](C(C)C)C(=O)N2 (H-GCCSHPVCNVNHPEIC-NH2; disulfide 2-8, 3-16)
[1]
  IC50: 0.2 nM
[2]
  IC50: 0.48 nM
[3]
  IC50: > 10000 nM
[4]
  IC50: > 10000 nM
[5]
  IC50: 179 nM
[6]
  IC50: > 10000 nM
[7]
  IC50: 135 nM
[8]
  IC50: > 10000 nM
Homo sapiens [9]
  Ratio IC50: > 50000
Homo sapiens [10]
  Ratio IC50: > 50000
Rattus norvegicus [11]
  Ratio IC50: > 20000
Homo sapiens [12]
  Ratio IC50: > 50000
Rattus norvegicus [13]
  Ratio IC50: > 20000
Rattus norvegicus [14]
  Ratio IC50: > 20000
Rattus norvegicus [15]
  Ratio IC50: > 20000
Homo sapiens [16]
  Ratio IC50: > 50000
[17]
  inhibition: 93%
[18]
  inhibition: 95%
[19]
  inhibition: 76%
[20]
  inhibition: 98%
[21]
  inhibition: 85%
[22]
  inhibition: 94%
[23]
  inhibition: 69%
[24]
  deltalogIC50: -1.5
